Experimental data taken from ChEMBL document CHEMBL1124612, “Synthesis and structure-activity relationships of a series of anxioselective pyrazolopyridine ester and amide anxiolytic agents” (J Med Chem, 1989).

What was measured:
[1] = biological target: GABA-A receptor; anion channel; assay: Inhibition of [3H]flunitrazepam binding to GABA-A benzodiazepine receptor of rat cerebral cortex; assay type: tissue-based
Rattus norvegicus = assay: Minimum effective dose (po) tested for its anxiolytic activity in rat using the shock-induced suppression of drinking (SSD) test.; assay type: functional; conditions: read-out: MED
How it was run: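 Rats (n = 8 per dose) were dosed orally at one or more levels and then run in the shock-induced suppression of drinking conflict test. MED is the dose producing a significant rise (p < 0.05, Student's t test) in mean shocks accepted relative to vehicle-treated controls.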

Row | SMILES | IC50 [1] [nM] | minimal effective dose (Rattus norvegicus) [mg/kg]
1 | CCCCCn1ncc2c(N)c(C(=O)NC)cnc21 | 354 | 12.5
2 | CCCCCn1ncc2c(N)c(C(=O)NCCC)cnc21 | 89 | 25
3 | C=CCCCn1ncc2c(N)c(C(=O)OCC=C)c(C)nc21 | 9.7 | 25
4 | CC#CCCn1ncc2c(N)c(C(=O)OCC3CC3)c(C)nc21 | 315 | 12.5
5 | C#CCOC(=O)c1c(C)nc2c(cnn2CCCCC)c1N | 89 | 25
6 | C=CCOC(=O)c1c(C)nc2c(cnn2CCCC)c1N | 21 | 25
7 | CCCCNc1c(C(=O)OCC)c(C)nc2c1cnn2CC [TRACAZOLATE] | – | 40
8 | CC#CCNC(=O)c1cnc2c(cnn2CCCCC)c1N | 84 | 6.3
9 | CCCCCn1ncc2c(N)c(C(=O)OCC3CC3)c(C)nc21 | 131 | 12.5
10 | CC#CCCn1ncc2c(N)c(C(=O)OCC)c(C)nc21 | 590 | 25
11 | CCCCn1ncc2c(N)c(C(=O)OCC)c(C)nc21 | 50 | 40
12 | CCCCCn1ncc2c(N)c(C(=O)OCC)c(C)nc21 | 58 | 50
13 | C#CCNC(=O)c1cnc2c(cnn2CCCCC)c1N | 60 | 6.3
14 | C#CCCCCn1ncc2c(N)c(C(=O)OCC=C)c(C)nc21 | 8.6 | 25
15 | C=CCOC(=O)c1c(C)nc2c(cnn2CCC#CC)c1N | 79 | 25
16 | C=CCOC(=O)c1c(C)nc2c(cnn2CCC(C)C)c1N | 13 | 50
17 | CCCCCn1ncc2c(N)c(C(=O)NCC3CC3)cnc21 | 35 | 6.3
18 | CCCCCn1ncc2c(N)c(C(=O)NOCC)cnc21 | 531 | 12.5
19 | C=CCOC(=O)c1c(C)nc2c(cnn2CC=C)c1N | 112 | 25

Row | SMILES | IC50 [1] [nM] | minimal effective dose (Rattus norvegicus) [mg/kg]
20 | CCOC(=O)c1c(C)nc2c(cnn2CCC(C)C)c1N | 39 | 100
21 | C=CCNC(=O)c1cnc2c(cnn2CCCCC)c1N | 28 | 12.5
22 | CCCCCn1ncc2c(N)c(C(=O)NC3CC3)cnc21 | 312 | 12.5
23 | CCCCCn1ncc2c(N)c(C(N)=O)cnc21 | 2450 | 12.5
24 | CC#CCCn1ncc2c(N)c(C(=O)NCCC)cnc21 | 500 | 6.3
25 | C#CCCCn1ncc2c(N)c(C(=O)OCC3CC3)c(C)nc21 | 22 | 12.5
26 | C=CCOC(=O)c1c(C)nc2c(cnn2CCC2CC2)c1N | 16 | 25
27 | CCCCCn1ncc2c(N)c(C(=O)NCc3ccccc3)cnc21 | 36 | 25
28 | CCCCCn1ncc2c(N)c(C(=O)NCC)cnc21 | 109 | 12.5
29 | CCCCCn1ncc2c(N)c(C(=O)NCCCC)cnc21 | 80 | 50
30 | CC#CCCn1ncc2c(N)c(C(=O)NCC3CC3)cnc21 | 271 | 3.1
31 | CCCCCn1ncc2c(N)c(C(=O)N3CCC3)cnc21 | 137 | 50
32 | CNC1=Nc2ccc(Cl)cc2C(c2ccccc2)=[N+]([O-])C1 [CHLORDIAZEPOXIDE] | 330 | 10
33 | C=CCNC(=O)c1c[n+]([O-])c2c(cnn2CCCCC)c1N | 53 | 12.5
34 | C#CCCCn1ncc2c(N)c(C(=O)OCC=C)c(C)nc21 | 5.5 | 12.5
35 | C=CCCn1ncc2c(N)c(C(=O)OCC=C)c(C)nc21 | 54 | 25
36 | C=CCOC(=O)c1c(C)nc2c(cnn2CCCCC)c1N | 21 | 25
37 | C#CCCn1ncc2c(N)c(C(=O)OCC=C)c(C)nc21 | 160 | 50
